Experimental data from ChEMBL document CHEMBL2176993, “Jatrophane diterpenes from Euphorbia mellifera and their activity as P-glycoprotein modulators on multidrug-resistant mouse lymphoma and human colon adenocarcinoma cells” (J Nat Prod, 2012).

Legend:
[1] = target: T1, ATP-dependent translocase ABCB1 (Homo sapiens, UniProt P08183); experiment: Inhibition of MDR1-mediated rhodamine 123 uptake expressed in mouse L5178Y cells assessed as fluorescence activity ratio at 2 ug/mL after 10 mins by flow cytometry relative to parent cells; format: cell-based; details: in the assay text read “2 uM” for “2 ug/mL”
T1 sequence (P08183 whole entry): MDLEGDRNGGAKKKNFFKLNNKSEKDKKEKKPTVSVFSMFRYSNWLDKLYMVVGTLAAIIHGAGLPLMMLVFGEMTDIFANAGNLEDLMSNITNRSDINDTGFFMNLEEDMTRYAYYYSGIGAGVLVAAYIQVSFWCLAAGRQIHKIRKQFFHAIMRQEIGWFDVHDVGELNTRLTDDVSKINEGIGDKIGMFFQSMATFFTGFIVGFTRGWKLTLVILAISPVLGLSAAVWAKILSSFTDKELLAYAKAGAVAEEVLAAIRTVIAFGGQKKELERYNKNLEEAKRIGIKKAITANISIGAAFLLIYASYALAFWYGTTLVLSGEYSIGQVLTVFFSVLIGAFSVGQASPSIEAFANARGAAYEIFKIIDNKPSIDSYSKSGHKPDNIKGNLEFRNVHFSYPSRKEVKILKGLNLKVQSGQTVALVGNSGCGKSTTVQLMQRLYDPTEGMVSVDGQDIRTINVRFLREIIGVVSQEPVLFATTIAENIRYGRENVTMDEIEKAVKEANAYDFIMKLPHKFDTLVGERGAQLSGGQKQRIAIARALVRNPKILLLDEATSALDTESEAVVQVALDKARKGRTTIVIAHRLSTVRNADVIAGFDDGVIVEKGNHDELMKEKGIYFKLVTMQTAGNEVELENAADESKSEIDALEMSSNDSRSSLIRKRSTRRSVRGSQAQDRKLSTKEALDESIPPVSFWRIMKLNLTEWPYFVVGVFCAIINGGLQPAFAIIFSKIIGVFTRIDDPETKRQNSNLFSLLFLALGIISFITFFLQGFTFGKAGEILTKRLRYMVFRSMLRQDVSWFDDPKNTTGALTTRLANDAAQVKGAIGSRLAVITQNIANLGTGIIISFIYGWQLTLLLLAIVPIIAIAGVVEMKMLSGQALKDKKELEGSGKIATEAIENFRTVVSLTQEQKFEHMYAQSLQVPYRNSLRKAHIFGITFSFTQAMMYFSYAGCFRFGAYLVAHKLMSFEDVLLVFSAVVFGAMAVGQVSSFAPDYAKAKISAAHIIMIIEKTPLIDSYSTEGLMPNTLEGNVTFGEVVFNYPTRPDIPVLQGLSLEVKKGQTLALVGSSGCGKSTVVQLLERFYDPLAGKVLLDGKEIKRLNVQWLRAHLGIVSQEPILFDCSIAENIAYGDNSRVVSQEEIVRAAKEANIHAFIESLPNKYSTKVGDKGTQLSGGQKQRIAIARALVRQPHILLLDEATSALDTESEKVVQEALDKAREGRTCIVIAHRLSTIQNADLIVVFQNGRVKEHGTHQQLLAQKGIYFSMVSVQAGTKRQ
Procedure, shortened: (§1)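 Mouse L5178Y cells, parental and human MDR1-transfected (kept with 60 ng/mL colchicine), were held at 2 × 10^6/mL in serum-free McCoy's 5A and given compound (2, 6, 20, 60 μM) for 10 min at room temperature. […] Rhodamine-123 (5.2 μM final) followed for 20 min at 37 °C; cells were washed twice into PBS. FL-1 of 10 000 cells was read by flow cytometry. FAR = treated/untreated MDR versus PAR.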

[2] = target: T1, ATP-dependent translocase ABCB1; experiment: Inhibition of MDR1-mediated rhodamine 123 uptake expressed in mouse L5178Y cells assessed as fluorescence activity ratio at 60 ug/mL after 10 mins by flow cytometry relative to parent cells; format: cell-based; details: in the assay text read “60 uM” for “60 ug/mL”; procedure, shortened: as §1
[3] = Induction of cell death in human COLO320 cells preincubated at 20 uM for 40 mins measured after 24 hrs using annexin V/propidium iodide staining by flow cytometry; format: functional, COLO 320
Procedure, shortened: (§2)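 COLO 320 MDR cells in RPMI 1640 with 10% FBS, at 2 × 10^5/mL, were exposed for 40 min at 37 °C, with 1% DMSO as the solvent control. Cells were washed twice in PBS, then kept in medium overnight at 37 °C, 5% CO2. After 24 h, supernatant and trypsin-detached cells were pelleted and resuspended in PBS. Annexin V-FITC/PI quadrants were read by flow cytometry.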

[4] = target: T1, ATP-dependent translocase ABCB1; experiment: Inhibition of MDR1-mediated rhodamine 123 uptake expressed in mouse L5178Y cells assessed as fluorescence activity ratio at 20 ug/mL after 10 mins by flow cytometry relative to parent cells; format: cell-based; details: in the assay text read “20 uM” for “20 ug/mL”; procedure, shortened: as §1
[5] = system: COLO 320; experiment: Induction of apoptosis in human COLO320 cells preincubated assessed as late apoptosis at 20 uM for 40 mins measured after 24 hrs using annexin V/propidium iodide staining by flow cytometry; format: functional
Procedure, shortened: (§3)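 COLO 320 MDR cells at 2 × 10^5/mL were exposed to agent for 40 min at 37 °C, with 1% DMSO as solvent control. Cells were then washed twice in PBS and cultured overnight at 37 °C, 5% CO2. After 24 h, supernatant and trypsin-detached cells were pooled and centrifuged. Staining used an annexin V-FITC/propidium iodide kit (rapid protocol), read immediately by flow cytometry.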

[6] = target: T1, ATP-dependent translocase ABCB1; experiment: Inhibition of MDR1-mediated rhodamine 123 uptake expressed in mouse L5178Y cells assessed as fluorescence activity ratio at 6 uM after 10 mins by flow cytometry relative to parent cells
[7] = target: T1, ATP-dependent translocase ABCB1; experiment: Inhibition of MDR1-mediated rhodamine 123 uptake expressed in human COLO320 cells assessed as fluorescence activity ratio at 20 ug/mL after 10 mins by flow cytometry relative to parent cells; format: cell-based; details: in the assay text read “20 uM” for “20 ug/mL”
Procedure, shortened: (§4)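 COLO 320 MDR cells (and COLO 205) were held at 1 × 10^6/mL in serum-free RPMI 1640 and given compound (2 or 20 μM) for 10 min at room temperature. […] Rhodamine-123 (5.2 μM final) followed for 20 min at 37 °C; cells were washed twice into PBS. FL-1 of 10 000 cells was read by flow cytometry. FAR was calculated from treated/untreated resistant versus sensitive cells.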

[8] = system: COLO 320; experiment: Induction of apoptosis in human COLO320 cells preincubated assessed as early apoptosis at 20 uM for 40 mins measured after 24 hrs using annexin V/propidium iodide staining by flow cytometry; format: functional; procedure, shortened: as §3
[9] = target: T1, ATP-dependent translocase ABCB1; experiment: Inhibition of MDR1-mediated rhodamine 123 uptake expressed in human COLO320 cells assessed as fluorescence activity ratio at 2 ug/mL after 10 mins by flow cytometry relative to parent cells; format: cell-based; details: in the assay text read “2 uM” for “2 ug/mL”; procedure, shortened: as §4
[10] = target: T1, ATP-dependent translocase ABCB1; experiment: Inhibition of MDR1-mediated rhodamine 123 uptake expressed in human COLO320 cells assessed as fluorescence activity ratio at 2 uM after 10 mins by flow cytometry relative to parent cells
[11] = target: T1, ATP-dependent translocase ABCB1; experiment: Inhibition of MDR1-mediated rhodamine 123 uptake expressed in mouse L5178Y cells assessed as fluorescence activity ratio at 2 uM after 10 mins by flow cytometry relative to parent cells
[12] = Induction of cell death in human COLO320 cells preincubated at 200 uM for 40 mins measured after 24 hrs using annexin V/propidium iodide staining by flow cytometry; format: functional, COLO 320; procedure, shortened: as §2
[13] = system: COLO 320; experiment: Induction of apoptosis in human COLO320 cells preincubated assessed as early apoptosis at 200 uM for 40 mins measured after 24 hrs using annexin V/propidium iodide staining by flow cytometry; format: functional; procedure, shortened: as §3
[14] = system: COLO 320; experiment: Induction of apoptosis in human COLO320 cells preincubated assessed as late apoptosis at 200 uM for 40 mins measured after 24 hrs using annexin V/propidium iodide staining by flow cytometry; format: functional; procedure, shortened: as §3

CC(=O)O[C@@H]1[C@@H](OC(C)=O)C(C)(C)/C=C/[C@H](C)C(=O)[C@@]2(OC(C)=O)C[C@@H](C)[C@H](OC(=O)c3ccccc3)/C2=C/[C@](C)(O)[C@H]1OC(C)=O
Ratio [1]: 0.9
Ratio [2]: 43.4
Activity [3]: 0.9%
Ratio [4]: 10.1
Activity [5]: 4.6%
Ratio [6]: 1.4
Ratio [7]: 3
Activity [8]: 4.4%
Ratio [9]: 0.7

CC(=O)O[C@H]1[C@H](OC(C)=O)/C(C)=C\[C@H]2[C@@H](OC(=O)c3ccccc3)[C@@H](C)C[C@]2(OC(C)=O)[C@@H](OC(C)=O)[C@@H](C)/C=C/C(C)(C)[C@@H]1OC(C)=O (relative stereo) [EUPHOMELLIFERENE A]
Ratio [2]: 82.2
Ratio [10]: 2
Activity [3]: 1.11%
Ratio [4]: 23.1
Ratio [11]: 1.2
Activity [5]: 7.7%
Ratio [6]: 12.4
Ratio [7]: 5.5
Activity [8]: 5.39%

CC(=O)O[C@H]1[C@H](OC(C)=O)/C(C)=C\[C@H]2[C@@H](OC(=O)c3ccccc3)[C@H](C)C[C@]2(O)C(=O)[C@@H](C)/C=C/C(C)(C)[C@@H]1OC(C)=O (relative stereo) [EUPHOMELLIFERINE]
Ratio [1]: 1.1
Ratio [2]: 72.9
Activity [3]: 0.74%
Ratio [4]: 12.1
Activity [5]: 4.97%
Ratio [6]: 2.9
Ratio [7]: 5.1
Activity [8]: 6.72%
Ratio [9]: 1.1

CC(=O)O[C@H]1[C@H](OC(C)=O)/C(C)=C\[C@H]2[C@@H](OC(=O)c3ccccc3)[C@@H](C)C[C@]2(O)[C@@H](OC(C)=O)[C@@H](C)/C=C/C(C)(C)[C@@H]1OC(C)=O (relative stereo) [EUPHOMELLIFERENE B]
Ratio [1]: 1.1
Ratio [2]: 36.1
Activity [3]: 1.11%
Ratio [4]: 1.6
Activity [5]: 4.93%
Ratio [6]: 1.4
Ratio [7]: 2.8
Activity [8]: 3%
Ratio [9]: 0.8

c1ccc2c(c1)Nc1c(ccc3ccccc13)S2
Activity [12]: 3.24%
Activity [13]: 17.55%
Activity [14]: 58.56%
